Measured values as given in ChEMBL document CHEMBL3351600, “Sulfur, selenium and tellurium pseudopeptides: synthesis and biological evaluation” (Bioorg Med Chem, 2014).
Calls of active or inactive are those of the source. The rule behind the calls is not given here.

Experiments:
[1] = Cytotoxicity against human fibroblasts assessed as cell viability after 24 hrs incubation by MTT assay; format: cell-based; settings: Fibroblast
How it was run: (§1)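 Cell lines came from DSMZ; primary human fibroblasts served as non-cancer controls. Cells were grown in medium with 10% FCS, seeded at 50,000 cells/ml, and grown 2 days at 37 °C, 10% CO2. Serial dilutions were then added for 24 h. MTT (final 0.5 mg/ml) was added for 2 h. Formazan was pelleted, PBS-washed, dissolved in isopropanol/0.4% HCl and read at 590 nm. Two parallel experiments were run. IC50 was taken as the concentration giving 50% of untreated-control absorbance.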

Pseudomonas aeruginosa = experiment: Antimicrobial activity against Pseudomonas aeruginosa assessed as inhibition at 20 ug/6 mm disk after 1 to 2 days by agar diffusion assay; format: functional
How it was run: (§2)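 Standard agar diffusion: 6-mm paper disks loaded with 20 µg of compound were placed on inoculated plates. Inhibition-zone diameter (mm) was read after 1 and 2 days of growth.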

Staphylococcus aureus = experiment: Antimicrobial activity against Staphylococcus aureus assessed as inhibition at 20 ug/6 mm disk after 1 to 2 days by agar diffusion assay; format: functional; how it was run: as §2
A-431 [2] = experiment: Reduction in ROS in human A431 cells assessed as decrease in hydrogen peroxide level at 1 to 100 ng/ml after 1 hr by DCHFA assay; format: functional, cell-based
How it was run: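 A-431 cells (10^5 per well) were treated with a range of compound concentrations for 1 h. They were then loaded with DCHFA probe for 30 min in the dark. Fluorescence (ex 485/em 528 nm) was read immediately and expressed as arbitrary units per 10^5 cells.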

[3] = Octanol-water partition coefficient, log P of the compound by HPLC analysis; format: physicochemical
How it was run: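 Lipophilicity was measured by reversed-phase HPLC on a Nucleosil C18 column with isocratic water/methanol (3:1) at 0.5 ml/min and UV detection at 230 and 245 nm. Dead time was set with thiourea (t0 0.728 min). Retention factor was k = (tR − t0)/t0, and log P came from a calibration against at least six reference compounds.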

A-431 [4] = experiment: Cytotoxicity against human A431 cells assessed as cell viability after 24 hrs incubation by MTT assay; format: functional, cell-based; settings: A-431, 24 h; how it was run: as §1
Mycolicibacterium phlei = experiment: Antimicrobial activity against Mycobacterium phlei assessed as inhibition at 20 ug/6 mm disk after 1 to 2 days by agar diffusion assay; format: functional; how it was run: as §2
MCF7 = experiment: Cytotoxicity against human MCF7 cells assessed as cell viability after 24 hrs incubation by MTT assay; format: functional, cell-based; settings: MCF7, 24 h; how it was run: as §1
Aspergillus niger = experiment: Antimicrobial activity against Aspergillus niger assessed as inhibition at 20 ug/6 mm disk after 1 to 2 days by agar diffusion assay; format: functional; how it was run: as §2
[5] = Lipophilicity, log K of the compound by HPLC analysis
Klebsiella pneumoniae = experiment: Antimicrobial activity against Klebsiella pneumoniae assessed as inhibition at 20 ug/6 mm disk after 1 to 2 days by agar diffusion assay; format: functional; how it was run: as §2
Saccharomyces cerevisiae = experiment: Antimicrobial activity against Saccharomyces cerevisiae assessed as inhibition at 20 ug/6 mm disk after 1 to 2 days by agar diffusion assay; format: functional; how it was run: as §2
Candida albicans = experiment: Antimicrobial activity against Candida albicans assessed as inhibition at 20 ug/6 mm disk after 1 to 2 days by agar diffusion assay; format: functional; how it was run: as §2
Escherichia coli = experiment: Antimicrobial activity against Escherichia coli tolC assessed as inhibition at 20 ug/6 mm disk after 1 to 2 days by agar diffusion assay; format: functional; how it was run: as §2
Micrococcus luteus = experiment: Antimicrobial activity against Micrococcus luteus assessed as inhibition at 20 ug/6 mm disk after 1 to 2 days by agar diffusion assay; format: functional; how it was run: as §2
A-431 [6] = experiment: Reduction in ROS in human A431 cells assessed as decrease in hydrogen peroxide level at 0.1 to 10 ng/ml after 1 hr by DCHFA assay; format: functional, cell-based
How it was run: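 A-431 cells were seeded at 10^5 per well and exposed to a range of compound concentrations for 1 h. They were then loaded with DCHFA probe for 30 min in the dark. Fluorescence was read immediately at ex/em 485/528 nm and expressed as arbitrary units per 10^5 cells.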

| Structure (SMILES) | logP [3] | log K [5] | Retention_time | IC50 [1] | diameter of the inhibition zone (DIZ) (Pseudomonas aeruginosa) | diameter of the inhibition zone (DIZ) (Staphylococcus aureus) | Activity (A-431 [2]) | IC50 (A-431 [4]) | diameter of the inhibition zone (DIZ) (Mycolicibacterium phlei) | IC50 (MCF7) | diameter of the inhibition zone (DIZ) (Aspergillus niger) | diameter of the inhibition zone (DIZ) (Klebsiella pneumoniae) | diameter of the inhibition zone (DIZ) (Saccharomyces cerevisiae) | diameter of the inhibition zone (DIZ) (Candida albicans) | diameter of the inhibition zone (DIZ) (Escherichia coli) | diameter of the inhibition zone (DIZ) (Micrococcus luteus) | Activity (A-431 [6]) |
| --- | --- | --- | --- | --- | --- | --- | --- | --- | --- | --- | --- | --- | --- | --- | --- | --- | --- |
| COc1ccc(N(CC(=O)NCCCSc2ccccc2)C(=O)C#Cc2ccccc2)cc1 | 3.4 | 0.12 | 1.698 min | ≥ 100 µM | 0 mm | 0 mm | inactive | ≥ 100 µM | 0 mm | ≥ 100 µM | 0 mm | 0 mm | 0 mm | 0 mm | 0 mm | 0 mm |  |
| Cc1ccccc1 [TOLUENE] |  |  | 1.508 min |  |  |  |  |  |  |  |  |  |  |  |  |  |  |
| COc1ccc(N(CC(=O)NCCCSc2ccccc2)C(=O)/C=C/c2ccccc2)cc1 | 4 | 0.39 | 2.514 min | ≥ 100 µM | 0 mm | 0 mm |  | ≥ 100 µM | 15 mm | ≥ 100 µM | 0 mm | 0 mm | 0 mm | 0 mm | 0 mm | 0 mm |  |
| O=C(COC(=O)C#Cc1ccccc1)NCCC[Te]c1ccccc1 | 0.9 | -1.04 | 0.794 min | 7 µM | 0 mm | 0 mm |  | 7 µM | 15 mm | 1 µM | 0 mm | 0 mm | 0 mm | 0 mm | 0 mm | 9 mm | Dose-dependent effect |
| O=C(COC(=O)/C=C/c1ccccc1)NCCC[Te]c1ccccc1 | 3.01 | -0.06 | 1.356 min | 11 µM | 0 mm | 0 mm |  | 6 µM | 0 mm | 1 µM | 0 mm | 0 mm | 0 mm | 0 mm | 0 mm | 7 mm | Dose-dependent effect |
| COc1ccc(N(CC(=O)NCCC[Se]c2ccccc2)C(=O)CCSC2=C(C)C(=O)c3ccccc3C2=O)cc1 | 4.23 | 0.55 | 3.297 min | 24 µM | 0 mm | 0 mm |  | 17 µM | 0 mm | 8 µM | 0 mm | 0 mm | 0 mm | 0 mm | 0 mm | 7 mm |  |
| COc1ccc(N(CC(=O)NCCC[Te]c2ccccc2)C(=O)/C=C/c2ccccc2)cc1 | 1.31 | -0.84 | 0.834 min | 5 µM | 9 mm | 11 mm |  | 6 µM | 12 mm | 2 µM | 0 mm | 13 mm | 0 mm | 0 mm | 11 mm | 8 mm | Dose-dependent effect |
| NC(N)=S [THIOUREA] |  |  | 0.728 min |  |  |  |  |  |  |  |  |  |  |  |  |  |  |
| Cc1ccc(C(C)C)c(O)c1 [THYMOL] |  | -0.12 | 1.285 min |  |  |  |  |  |  |  |  |  |  |  |  |  |  |
| c1ccc2ccccc2c1 |  | 0.2 | 1.894 min |  |  |  |  |  |  |  |  |  |  |  |  |  |  |
| COc1ccc(N(CC(=O)NCCCSc2ccccc2)C(=O)CCSC2=C(C)C(=O)c3ccccc3C2=O)cc1 | 4.2 | 0.48 | 2.94 min | 26 µM | 0 mm | 0 mm |  | 17 µM | 0 mm | 16 µM | 0 mm | 0 mm | 0 mm | 0 mm | 0 mm | 0 mm |  |
| c1ccccc1 [BENZENE] |  | -0.53 |  |  |  |  |  |  |  |  |  |  |  |  |  |  |  |

Continued, in another order:

| logP [3] | log K [5] | Retention_time | Structure (SMILES) | IC50 [1] | diameter of the inhibition zone (DIZ) (Pseudomonas aeruginosa) | diameter of the inhibition zone (DIZ) (Staphylococcus aureus) | Activity (A-431 [2]) | IC50 (A-431 [4]) | diameter of the inhibition zone (DIZ) (Mycolicibacterium phlei) | IC50 (MCF7) | diameter of the inhibition zone (DIZ) (Aspergillus niger) | diameter of the inhibition zone (DIZ) (Klebsiella pneumoniae) | diameter of the inhibition zone (DIZ) (Saccharomyces cerevisiae) | diameter of the inhibition zone (DIZ) (Candida albicans) | diameter of the inhibition zone (DIZ) (Escherichia coli) | diameter of the inhibition zone (DIZ) (Micrococcus luteus) | Activity (A-431 [6]) |
| --- | --- | --- | --- | --- | --- | --- | --- | --- | --- | --- | --- | --- | --- | --- | --- | --- | --- |
| 2.6 | -0.25 | 1.134 min | COc1ccc(N(CC(=O)NCCC[Se]c2ccccc2)C(=O)C#Cc2ccccc2)cc1 | ≥ 100 µM | 0 mm | 0 mm |  | ≥ 100 µM | 0 mm | ≥ 100 µM | 19 mm | 0 mm | 0 mm | 0 mm | 0 mm | 0 mm |  |
|  | 0.6 | 3.615 min | c1ccc2c(c1)ccc1ccccc12 |  |  |  |  |  |  |  |  |  |  |  |  |  |  |
| 3.3 | -0.01 | 1.434 min | COc1ccc(N(CC(=O)NCCC[Se]c2ccccc2)C(=O)CNC(=O)OC(C)(C)C)cc1 | ≥ 100 µM | 0 mm | 0 mm |  | ≥ 100 µM | 0 mm | ≥ 100 µM | 0 mm | 0 mm | 0 mm | 0 mm | 0 mm | 0 mm |  |
| 3.12 | 0.3 | 2.17 min | COc1ccc(N(CC(=O)NCCCSc2ccccc2)C(=O)CNC(=O)OC(C)(C)C)cc1 | ≥ 100 µM | 0 mm | 0 mm |  | ≥ 100 µM | 0 mm | ≥ 100 µM | 0 mm | 0 mm | 0 mm | 0 mm | 0 mm | 0 mm |  |
|  | -0.94 | 0.811 min | CC(=O)Nc1ccccc1 [ACETANILIDE] |  |  |  |  |  |  |  |  |  |  |  |  |  |  |
